Source: ChEMBL document CHEMBL3286167 (J Med Chem, 2014)

Legend:
[1] = molecular target: Neurotensin receptor type 1 (Rattus norvegicus) (UniProt P20789); test: Antagonist activity at rat NTS1 stably expressed in CHOK1 cells assessed as inhibition of NT-induced calcium release by FLIPR assay; format: functional, cell-based; settings: CHO-K1
Summary of the method: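 Rat NTS1 CHO-k1 cells, plated at 30000/well on the assay day. Cells were loaded with Calcium 5 dye (1:40 in HBSS, 20 mM HEPES, 2.5 mM probenecid, pH 7.4) for 45 min at 37 °C, then preincubated with compound for 15 min. […] Fluorescence (ex 485/em 525 nm) read for 60 s on FlexStation II; three-parameter logistic fit; at least three experiments in duplicate.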

[2] = molecular target: T1, Neurotensin receptor type 2 (Rattus norvegicus) (UniProt Q63384); test: Agonist activity at rat NTS2 stably expressed in CHOK1 cells assessed as induction of calcium release by FLIPR assay relative to SR142948a; format: functional, cell-based; settings: CHO-K1
T1 sequence (whole entry): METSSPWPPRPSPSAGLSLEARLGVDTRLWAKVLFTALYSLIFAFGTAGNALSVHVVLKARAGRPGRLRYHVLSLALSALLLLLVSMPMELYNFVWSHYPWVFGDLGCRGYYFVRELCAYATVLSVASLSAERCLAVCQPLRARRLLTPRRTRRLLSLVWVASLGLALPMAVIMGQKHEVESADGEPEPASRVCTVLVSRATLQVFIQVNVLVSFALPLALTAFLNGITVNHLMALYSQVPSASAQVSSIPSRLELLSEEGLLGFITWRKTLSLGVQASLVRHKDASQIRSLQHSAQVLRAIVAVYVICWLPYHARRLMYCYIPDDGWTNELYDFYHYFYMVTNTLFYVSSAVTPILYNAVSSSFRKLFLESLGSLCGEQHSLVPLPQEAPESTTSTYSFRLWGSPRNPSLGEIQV
Summary of the method: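 Rat NTS2 expressed in CHO-k1 cells, plated at 25000/well the day before the assay. Cells were loaded with Calcium 5 dye (1:20 in HBSS, 20 mM HEPES, 2.5 mM probenecid, pH 7.4) for 45 min at 37 °C, then pretreated with 10% DMSO added 1:10. Full-log compound dilutions were read on FLIPR Tetra every second for 100 s. Emax is expressed as % of the full-agonist standard; EC50 from a three-parameter logistic fit; at least three experiments in duplicate.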

[3] = molecular target: Neurotensin receptor type 1 (Rattus norvegicus, UniProt P20789); test: Agonist activity at rat NTS1 stably expressed in CHOK1 cells assessed as induction of calcium release by FLIPR assay; format: functional, cell-based; settings: cho-k1
[4] = molecular target: T2, Neurotensin receptor type 2 (Rattus norvegicus, UniProt Q63384); test: Agonist activity at rat NTS2 stably expressed in CHOK1 cells assessed as induction of calcium release by FLIPR assay; format: functional, cell-based, CHO-K1
T2 sequence (Q63384 whole entry): T1 sequence (whole entry)

[5] = molecular target: T2, Neurotensin receptor type 2; test: Displacement of [125I]NT at rat NTS2 overexpressed in CHOK1 cells after 30 mins by gamma counting; format: cell-based, CHO-K1

Neurotensin receptor type 1 (Rattus norvegicus), sequence (P20789 whole entry): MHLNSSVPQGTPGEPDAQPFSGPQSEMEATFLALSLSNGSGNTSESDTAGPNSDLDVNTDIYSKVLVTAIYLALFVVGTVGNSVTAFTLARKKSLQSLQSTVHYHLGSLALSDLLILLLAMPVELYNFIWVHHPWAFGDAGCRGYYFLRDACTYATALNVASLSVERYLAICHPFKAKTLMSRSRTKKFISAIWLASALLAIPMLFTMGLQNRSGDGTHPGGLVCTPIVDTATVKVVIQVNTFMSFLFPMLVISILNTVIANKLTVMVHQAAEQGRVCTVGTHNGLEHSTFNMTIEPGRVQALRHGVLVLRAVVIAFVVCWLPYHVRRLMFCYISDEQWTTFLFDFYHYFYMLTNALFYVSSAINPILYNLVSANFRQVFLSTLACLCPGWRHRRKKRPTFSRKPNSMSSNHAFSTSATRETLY
Neurotensin receptor type 1, sequence (P20789 whole entry): as above

Compound | Ke [1] | Emax [2] | also measured
COc1cccc(OC)c1-c1cc(C(=O)N[C@H](C(=O)O)C2CCCCC2)nn1-c1ccc(F)cc1 | 3340 nM | 22% | 
C[C@@H]1CN([C@H]2CC[C@](C#N)(c3ccc(F)cc3)CC2)CC[C@]1(C(=O)O)c1ccccc1 [LEVOCABASTINE] |  | 16% | EC50 [3]: Not Active
COc1ccccc1-c1cc(C(=O)NC2(C(=O)O)CCCCC2)nn1-c1ccnc2cc(Cl)ccc12 | 4550 nM | 35% | 
COc1ccc(-c2cc(C(=O)N[C@H](C(=O)O)C3CCCCC3)nn2-c2ccnc3cc(Cl)ccc23)c(OC)c1 |  | 12% | 
COc1cccc(OC)c1-c1cc(C(=O)N[C@H](C(=O)O)C2CCCCC2)nn1-c1cccc2ccccc12 | 58 nM | 45% | 
COc1ccccc1-c1cc(C(=O)NC2(C(=O)O)CCCCC2)nn1-c1cccc2ccccc12 | 7380 nM | 18% | 
COc1cccc(OC)c1-c1cc(C(=O)NC2(C(=O)O)C3CC4CC(C3)CC2C4)nn1-c1ccc(F)cc1 (configuration not stated) | 191 nM | 34% | 
COc1cccc(OC)c1-c1cc(C(=O)NC2(C(=O)O)CCCCCC2)nn1-c1ccnc2cc(Cl)ccc12 | 42 nM | 89% | 
COc1cccc(OC)c1-c1cc(C(=O)NC2C3CC4CC(C3)CC2C4)nn1-c1ccnc2cc(Cl)ccc12 (configuration not stated) |  |  | EC50 ([4]; cho-k1): Not Active
CC[C@H](C)[C@H](NC(=O)[C@H](Cc1ccc(O)cc1)NC(=O)[C@@H]1CCCN1C(=O)[C@H](CCCN=C(N)N)NC(=O)[C@@H](N)CCCN=C(N)N)C(=O)N[C@@H](CC(C)C)C(=O)O |  |  | EC50 ([4]; cho-k1): Not Active
COc1ccccc1-c1cc(C(=O)N[C@H](C(=O)O)C2CCCCC2)nn1-c1ccnc2cc(Cl)ccc12 | 1680 nM | 25% | 
COc1ccc(OC)c(-c2cc(C(=O)N[C@H](C(=O)O)C3CCCCC3)nn2-c2ccnc3cc(Cl)ccc23)c1 | 1280 nM | 19% | 
O=C(N[C@H](C(=O)O)C1CCCCC1)c1cc(-c2c(F)cccc2F)n(-c2ccnc3cc(Cl)ccc23)n1 |  | 15% | 
COc1cccc(OC)c1-c1cc(C(=O)NC2(C(=O)O)CCCCC2)nn1-c1cccc2ccccc12 | 230 nM | 35% | 
COc1ccccc1-c1cc(C(=O)N[C@H](C(=O)O)C2CCCCC2)nn1-c1cccc2ccccc12 | 1400 nM | 18% | 
COc1cccc(OC)c1-c1cc(C(=O)NC2(C(=O)O)CCCC2)nn1-c1ccnc2cc(Cl)ccc12 | 222 nM | 76% | 
COc1cccc(OC)c1-c1cc(C(=O)NC2(C(=O)O)C3CC4CC(C3)CC2C4)nn1-c1ccnc2cc(Cl)ccc12 (configuration not stated) [REMINERTANT] |  | 100% | EC50 ([4]; read-out: EC50): 120 nM; Ki [5]: 62 nM
COc1cccc(OC)c1-c1cc(C(=O)NC2(C(=O)O)CCCCC2)nn1-c1ccnc2cc(Cl)ccc12 | 157 nM | 78% | 
COc1cccc(OC)c1-c1cc(C(=O)NC2(C(=O)O)C3CC4CC(C3)CC2C4)nn1-c1ccc(C(=O)N(C)CCCN(C)C)cc1C(C)C (configuration not stated) |  | 100% | EC50 ([4]; read-out: EC50): 20 nM; Ki [5]: 6 nM
CCc1c(C(=O)N[C@H](C(=O)O)C2CCCCC2)nn(-c2ccnc3cc(Cl)ccc23)c1-c1c(OC)cccc1OC |  | 15% | EC50 ([4]; read-out: EC50): 94 nM; Ki [5]: 1180 nM
COc1cccc(OC)c1-c1cc(C(=O)NC2(C(=O)O)CCCCC2)nn1-c1ccc(F)cc1 |  | 15% | 
COc1cccc(OC)c1-c1cc(C(=O)N[C@H](C(=O)O)C2CCCCC2)nn1-c1ccnc2cc(Cl)ccc12 | 23 nM | 86% | 
